Consider 167 variants from the RNAGym collection of RNA variant scans (doi:10.1126/science.aae0568).

First the molecules themselves.
B1: tRNA (parent)
chain: GUUCCGUUGGCGUAAUGGUAACGCGUCUCCCUCCUAAGGAGAAGACUGCGGGUUCGAGUCCCGUACGGAACG

This sample holds only a part of the variants without activity. Bounds are passed on as bounds.

This data set covers variants of B1. Nature of the data set: yeast fitness relative to wild type (ratio to wild type); higher = fitter; tRNA-Arg(CCU), competitive growth, 37 C, YPD. Summed up: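 For this measurement, the tRNA-Arg(CCU) gene was varied by chemical synthesis at a 3% per-site mutation rate across 69 sites, and each variant was placed at the native genomic locus in Saccharomyces cerevisiae. The pooled strains went through a 24-hour competition in YPD at 37°C in six parallel replicates, with amplicons from start and end populations read by 100-nucleotide paired-end sequencing. Darwinian fitness relative to wild type followed from the change in each genotype's frequency. Genotypes needed ≥ 100 starting reads, and estimates < 0.5 were set to 0.5.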
On to U16G G18C U59A A65U, for which the yeast fitness was found to be 0.687.

Regarding U16G C49U G63A, the yeast fitness turned out to be 0.994.

As to U16C U19A C29U, the yeast fitness was determined as 0.615.

Turning to U16A C55A, the yeast fitness stood at 0.699.

U16C C22A A40G C60A: the yeast fitness was no more than 0.5.

Regarding U16C G51A A65U A70G, the yeast fitness is no more than 0.5.

On to U16A C22U U26C G67A, for which the yeast fitness is no more than 0.5.

Regarding U16A G48A C62G A69U, the yeast fitness was 0.629.

U16C G68A: the yeast fitness was 0.767.

Turning to U16C G68C, the yeast fitness was determined as 0.834.

U16C U26A A43U C62U: the yeast fitness is no more than 0.5.

For U16A C24U C34A, the yeast fitness came to 0.656.

Regarding U16A G39A G48A G63A A65C, the yeast fitness was no more than 0.5.

Take U16A C24U C29A: the yeast fitness was 0.57.

Regarding U16C A21U, the yeast fitness was 0.756.

As for U16C A21U C31G, the yeast fitness was determined as 0.537.

In the case of U16C C61U, the yeast fitness is 0.93.

Regarding U16G C62U A70C, the yeast fitness was found to be 0.565.

Consider U16C U59C G67A, for which the yeast fitness was no more than 0.5.

Take U16G C49U G56C: the yeast fitness is no more than 0.5.

In the case of U16C U28C G52C, the yeast fitness was no more than 0.5.

Consider U16C U35C, for which the yeast fitness was 0.609.

As for U16A C49U, the yeast fitness came out at 0.946.

For the variant U16A C30A A42C, the yeast fitness turned out to be 0.558.

On to U16G A45U U54C U64A, for which the yeast fitness was no more than 0.5.

As to U16A G50C C55U U59G C66U G67A, the yeast fitness was no more than 0.5.

Turning to U16C A36U A65U, the yeast fitness was no more than 0.5.

For U16A U19A A69C, the yeast fitness is 0.747.

Take U16C A20U C24U C49A: the yeast fitness was no more than 0.5.

Take U16C A57U: the yeast fitness amounted to 0.686.

With U16G A20C G41A C55U, the yeast fitness was no more than 0.5.

With U16G C29U, the yeast fitness turned out to be 0.806.

Consider U16A C27G, for which the yeast fitness was 0.548.

For U16G C31A C60A G67A, the yeast fitness was 0.678.

Take U16G C60G: the yeast fitness was 0.658.

As to U16C C34G G44A A65U, the yeast fitness is no more than 0.5.

Take U16G C61U C66G: the yeast fitness is 0.569.

For the variant U16C C30U G41C, the yeast fitness was no more than 0.5.

U16G A43U G50C: the yeast fitness was determined as 0.576.

Take U16C U26A G38C U47A C49A: the yeast fitness is no more than 0.5.

Turning to U16A C27G C46G G67A, the yeast fitness is 0.505.

As to U16C U26C G58A, the yeast fitness stood at 1.11.

Consider U16C G52A G56C, for which the yeast fitness is no more than 0.5.

Take U16A C33A C34A C62A: the yeast fitness is no more than 0.5.

For U16G C33U G44C, the yeast fitness was no more than 0.5.

Regarding U16C C31G, the yeast fitness amounted to 0.838.

On to U16A U32C C34U, for which the yeast fitness was no more than 0.5.

U16C G18C C24U A40U C55U U59A: the yeast fitness was no more than 0.5.

For the variant U16C A70U, the yeast fitness worked out at 0.902.

In the case of U16A G39A C46U A57U C66U, the yeast fitness is no more than 0.5.

On to U16G C30A G51C G56C C62G, for which the yeast fitness worked out at 0.65.

Turning to U16C A37G A42C G67A, the yeast fitness was no more than 0.5.

Regarding U16A G67A, the yeast fitness worked out at 0.926.

Regarding U16A G67U, the yeast fitness is 0.85.

For U16C A21U C30U C34G A36C, the yeast fitness is no more than 0.5.

On to U16A G23A C33A, for which the yeast fitness came to 0.644.

For U16C A65G A70C, the yeast fitness is 0.786.

Turning to U16C U26A G38C, the yeast fitness was no more than 0.5.

Turning to U16C A21C A37G C55A, the yeast fitness was no more than 0.5.

In the case of U16C U54A, the yeast fitness is 0.685.

Regarding U16C C22U A37U C49A C62U, the yeast fitness worked out at 0.6.

As for U16A C33A C34A, the yeast fitness is no more than 0.5.

Regarding U16C C27A A45U C60G A65U, the yeast fitness was found to be 0.542.

Take U16G G39A A45C C61A A69U: the yeast fitness was no more than 0.5.

Consider U16A C46U G51C, for which the yeast fitness was determined as 0.769.

For the variant U16G A45U, the yeast fitness amounted to 0.969.

Consider U16G A45G, for which the yeast fitness turned out to be 1.

With U16C C29G C60U, the yeast fitness is 0.638.

As for U16C C33U A36C A45C U64G, the yeast fitness is no more than 0.5.

Regarding U16G C22G U47G, the yeast fitness was determined as 0.557.

As to U16G C31G C61A C66U, the yeast fitness was no more than 0.5.

With U16G G18C U59A A65U C66A, the yeast fitness was no more than 0.5.

As to U16C A37C C55G C62U, the yeast fitness was no more than 0.5.

Consider U16C C22U A40G A43U C46G C49G C62U, for which the yeast fitness stood at 0.55.

For the variant U16C G63A, the yeast fitness is 0.884.

Consider U16C U28C C55U A57C G58A, for which the yeast fitness is no more than 0.5.

Regarding U16C A21U A43U C61G, the yeast fitness is no more than 0.5.

U16A U19C: the yeast fitness turned out to be 1.03.

As for U16A U19A, the yeast fitness was determined as 0.952.

Take U16C U47A C49A C62U: the yeast fitness stood at 0.778.

Turning to U16C C31U C33A C34G U35A G52A G67A, the yeast fitness was no more than 0.5.

Turning to U16C C31U C55U, the yeast fitness is 0.659.

For U16A G51A, the yeast fitness amounted to 0.752.

Turning to U16A C31A A69U, the yeast fitness worked out at 0.62.

For the variant U16C G25A C27A C29U G44A C55A, the yeast fitness was no more than 0.5.

With U16C C55U A69U, the yeast fitness was 0.629.

Take U16C C55A A57U: the yeast fitness is no more than 0.5.

Take U16C C55A A57C: the yeast fitness is no more than 0.5.

In the case of U16C A42C U53A, the yeast fitness was no more than 0.5.

In the case of U16C A21C G41C A43C, the yeast fitness is no more than 0.5.

As to U16C G25C C34U, the yeast fitness turned out to be 0.544.

As to U16G C29U C31A A57C G67C, the yeast fitness was no more than 0.5.

For the variant U16C U28C A37C G56A U59C, the yeast fitness is no more than 0.5.

As for U16C G18C A42G, the yeast fitness was no more than 0.5.

Consider U16C U35C A57C, for which the yeast fitness was determined as 0.532.

Regarding U16G C46U U53C A69C, the yeast fitness was determined as 0.711.

U16A C30G G44C A65C: the yeast fitness was no more than 0.5.

For the variant U16C C22G U64C, the yeast fitness came to 0.625.

Take U16G G23C U35C: the yeast fitness was determined as 0.655.

In the case of U16C C29A C55G A70U, the yeast fitness was no more than 0.5.

For the variant U16G A40G, the yeast fitness stood at 0.935.

For the variant U16C U26C A40C A43G G44A, the yeast fitness is no more than 0.5.

With U16G G17C A43U G52C, the yeast fitness was no more than 0.5.

U16C G18A C24G A45U: the yeast fitness is no more than 0.5.

In the case of U16A C24G A43C, the yeast fitness came out at 0.512.

In the case of U16A C34U, the yeast fitness was 0.663.

Take U16A C62U A69G: the yeast fitness turned out to be 0.922.

As for U16A G52A A57C C66U, the yeast fitness is no more than 0.5.

U16G A37U A45C: the yeast fitness is no more than 0.5.

On to U16C C33U A36C G56C, for which the yeast fitness was no more than 0.5.

With U16C A40U G52A C55A G56C, the yeast fitness is no more than 0.5.

With U16C C22G C66U, the yeast fitness was 0.721.

Take U16C A20U U32C: the yeast fitness is 0.615.

As to U16A U54G, the yeast fitness amounted to 0.536.

Turning to U16A U54A, the yeast fitness stood at 0.573.

Turning to U16C C30U C34G C49A A70U, the yeast fitness was no more than 0.5.

In the case of U16A C27G A65C, the yeast fitness came out at 0.585.

Turning to U16G C22U G25A, the yeast fitness was no more than 0.5.

For the variant U16C C31G G39A A57U, the yeast fitness is 0.692.

Take U16G G39C A42U U54C C55G U64A: the yeast fitness was no more than 0.5.

Consider U16C G17A C34U A42U U64A G68U, for which the yeast fitness was no more than 0.5.

U16A G58A G67U: the yeast fitness is no more than 0.5.

Consider U16A G25C A40C C49U, for which the yeast fitness is no more than 0.5.

In the case of U16G A20U, the yeast fitness is 0.642.

Consider U16G C46U A65C, for which the yeast fitness is 1.13.

Turning to U16C C24U C29A U32A C46G A57C, the yeast fitness came to 0.522.

On to U16C U53A, for which the yeast fitness turned out to be 0.611.

On to U16C C29U G63A, for which the yeast fitness turned out to be 0.527.

For U16A C29G C30U A40U A70G, the yeast fitness is no more than 0.5.

U16A G25A C49A: the yeast fitness was no more than 0.5.

As for U16A G23C C29U C31G, the yeast fitness was no more than 0.5.

On to U16C C29G, for which the yeast fitness worked out at 0.619.

In the case of U16A C60A G67C, the yeast fitness was no more than 0.5.

Turning to U16G G56C, the yeast fitness is no more than 0.5.

For U16C A43C A45U C49G, the yeast fitness was found to be 0.722.

Regarding U16C U47C, the yeast fitness stood at 0.899.

In the case of U16C C46G G56A, the yeast fitness turned out to be 0.748.

In the case of U16C U32C G39C, the yeast fitness was no more than 0.5.

Take U16G G52A: the yeast fitness was 0.668.

Consider U16G C34U A40G A43G C62A A69C, for which the yeast fitness was no more than 0.5.

For the variant U16C C27G C29U U54C, the yeast fitness was 0.568.

Regarding U16A C27G A36U, the yeast fitness is no more than 0.5.

As for U16G C24U U28C A36C A65C, the yeast fitness amounted to 0.58.

For U16G C22U C62U, the yeast fitness was found to be 0.645.

As for U16A G50C C66G, the yeast fitness was no more than 0.5.

For the variant U16C G41A C49U, the yeast fitness came to 0.605.

As to U16C G18A C24G A45U U59G G68C, the yeast fitness came out at 0.537.

As for U16A G56C A57U C60U, the yeast fitness was no more than 0.5.

Turning to U16C C24U U53C C60G, the yeast fitness is 0.559.

With U16G C30U A65U, the yeast fitness is no more than 0.5.

Turning to U16C C60G, the yeast fitness is 0.658.

On to U16G G48A, for which the yeast fitness is 0.903.

With U16C A40C A57G C61U, the yeast fitness was no more than 0.5.

On to U16A C27G A42U U53C, for which the yeast fitness was no more than 0.5.

For U16C C34U, the yeast fitness is 0.759.

U16C C34G: the yeast fitness stood at 0.609.

With U16C G17C A21C C66U G68A, the yeast fitness is no more than 0.5.

Take U16G A21G C30U A37C: the yeast fitness was no more than 0.5.

U16G C46A G56C A70G: the yeast fitness was no more than 0.5.

On to U16G C31G G48C A57U, for which the yeast fitness is no more than 0.5.

On to U16C A43G U59C, for which the yeast fitness came out at 0.609.

For U16C C46G C55G C60G, the yeast fitness was 0.615.

With U16A C27U G38A, the yeast fitness is no more than 0.5.

Consider U16A C24U C34A A65G G67A, for which the yeast fitness is no more than 0.5.

Take U16C C46U A69C: the yeast fitness came out at 0.783.

Regarding U16A C30G A57U, the yeast fitness is no more than 0.5.

With U16A C60A C62U, the yeast fitness amounted to 0.609.
